Source: ChEMBL document CHEMBL3612066, “Design, Synthesis, and Biological Evaluation of Pyrazolo[1,5-a]pyridine-3-carboxamides as Novel Antitubercular Agents” (ACS Med Chem Lett, 2015)
Converted amounts (≈) assume the structure as drawn.

Columns and labels:
Format in all cases: functional
[1] = system: Mycobacterium tuberculosis; assay: Antitubercular activity against multidrug-resistant Mycobacterium tuberculosis UAlP163 after 7 days by autoluminescent assay; settings: UAlP163, 168 h
In short: (§1)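 Autoluminescent assay against MDR clinical isolates (3495, P71, 9804, 4768, P163). Bacterial growth was read as bioluminescence intensity with no added substrate. MIC values are means of two independent experiments.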

[2] = system: Mycobacterium tuberculosis; assay: Antitubercular activity against multidrug-resistant Mycobacterium tuberculosis UAl3495 after 7 days by autoluminescent assay; settings: UAl3495, 168 h; in short: as §1
[3] = system: Mycobacterium tuberculosis; assay: Antitubercular activity against multidrug-resistant Mycobacterium tuberculosis UAl9804 after 7 days by autoluminescent assay; settings: UAl9804, 168 h; in short: as §1
[4] = system: Mycobacterium tuberculosis; assay: Antitubercular activity against multidrug-resistant Mycobacterium tuberculosis UAlP7 after 7 days by autoluminescent assay; settings: UAlP7, 168 h; in short: as §1
[5] = system: Mycobacterium tuberculosis; assay: Antitubercular activity against multidrug-resistant Mycobacterium tuberculosis UAl4768 after 7 days by autoluminescent assay; settings: UAl4768, 168 h; in short: as §1

`Cc1ccn2nc(C)c(C(=O)NCc3ccc(N4CCC(c5ccc(OC(F)(F)F)cc5)CC4)cc3)c2c1` showed an MIC [1] of under 0.383 µM, an MIC [2] of 1.91 µM (≈ 1 µg/mL) and an MIC [3] of under 0.383 µM. The MIC [4] was under 0.383 µM and the MIC [5] was under 0.383 µM.
`COc1ccn2nc(C)c(C(=O)NCc3ccc(N4CCC(c5ccc(OC(F)(F)F)cc5)CC4)cc3)c2c1` gave an MIC [1] of 0.0111 µM (≈ 0.00598 µg/mL), an MIC [2] of 0.0223 µM (≈ 0.012 µg/mL) and an MIC [3] of under 0.0111 µM. It also gave an MIC [4] of 0.0111 µM (≈ 0.00598 µg/mL) and an MIC [5] of 0.0111 µM (≈ 0.00598 µg/mL).
For `CCc1nn2ccc(Cl)cc2c1C(=O)NCc1ccc(N2CCC(c3ccc(OC(F)(F)F)cc3)CC2)cc1`, the MIC [1] was under 0.0359 µM, the MIC [3] was under 0.0359 µM and the MIC [4] was 0.0718 µM (≈ 0.04 µg/mL). The MIC [5] was 0.0359 µM (≈ 0.02 µg/mL).
`Cc1nn2ccc(Cl)cc2c1C(=O)NCc1ccc(N2CCC(c3ccc(OC(F)(F)F)cc3)CC2)cc1` gave an MIC [1] of under 0.184 µM, an MIC [3] of under 0.184 µM and an MIC [4] of under 0.184 µM. For the same compound, the MIC [5] was under 0.184 µM.
